Sampled rows, rich in hits. Any-hit rate of the full collection: about 3.8%.
OX1R antag-1 – antagonists of human orexin 1 receptor (OX1R). O43613. OX1R-expressing cells, FRET antagonist read-out. 330,000 tested, 1.8% active. inhibition, % at 6.6 µM; in the data active means inhibition mostly above about 38%, no sharp cut-off; inactive means mostly below about 40%;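 further: 0% = agonist challenge alone and 100% = reference antagonist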
OX1R antag-2 – antagonists of human orexin 1 receptor. inhibition, % at 5 µM. O43613. AID 434989. CHO/OX1R cells, Fluo-8 calcium fluorescence, orexin A. 330,000 tested, 0.43% active;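 active means inhibition above its plate's threshold, mean inhibition of all tested compounds on the plate plus 3 SD, cut at about 37% in these data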;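 further: 0% = orexin A challenge wells and 100% = SB-334867-A antagonist wells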
GPR7 antag – antagonists of human GPR7 (neuropeptides B/W receptor 1). P48145. GPR7-expressing cells, fluorescence antagonist assay. inhibition, % at 4.4 µM. 290,000 tested, 1.1% active; in the data active means inhibition above about 16%, passing the limit was not always enough;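 further: cells stimulated with the agonist NPW; 0% = agonist with vehicle and 100% = vehicle without agonist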
Target sequence (P48145 whole entry, looked up): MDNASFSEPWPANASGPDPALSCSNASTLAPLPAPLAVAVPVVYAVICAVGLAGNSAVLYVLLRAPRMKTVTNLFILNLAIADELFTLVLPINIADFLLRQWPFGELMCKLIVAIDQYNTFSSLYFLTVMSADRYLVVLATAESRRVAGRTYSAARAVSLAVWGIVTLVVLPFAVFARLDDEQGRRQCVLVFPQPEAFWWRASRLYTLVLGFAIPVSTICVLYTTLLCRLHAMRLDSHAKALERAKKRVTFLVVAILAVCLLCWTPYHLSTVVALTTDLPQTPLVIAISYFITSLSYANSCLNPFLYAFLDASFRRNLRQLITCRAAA
MPTP inh – blocks calcium-induced mitochondrial swelling; isolated mouse mitochondria, Ca2+ swelling absorbance, 30 min; inhibition, % at 10 µM; 360,000 tested, 1.4% active;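 active means inhibition of 50% or more, scaled per plate between neutral and stimulator controls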;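 further: 0% = DMSO wells given calcium and 100% = 1 mM EGTA wells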
CHO parental Ca – signal in parental CHO cells, OX1R antagonist counter-screen | parental CHO-K1, ATP-induced calcium, Fluo-8 fluorescence | inhibition, % at 5.6 µM | 330,000 tested, 0.63% active;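 active means inhibition above that plate's mean sample inhibition plus 3 SD, cut at about 26% in these data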;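 further: 0% = ATP-challenged DMSO wells and 100% = DMSO wells without ATP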
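Assay system: untransfected parental CHO cell line. Also added: ATP agonist challenge. Dosing: one dose, 5.6 µM nominal. Measured by: Fluo-8 fluorescence. Read-out: % inhibition. Benchmarks: ATP wells versus no-ATP DMSO wells. Repeats: no replicates.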
The depositor's hits bear a star.

`NC(=O)NOCc1ccc(Cl)cc1Cl` gave OX1R antag-1 8.2, OX1R antag-2 7.6, GPR7 antag -5.0, MPTP inh -1.4 and CHO parental Ca -11.2.
Screening Cc1c(NC(=O)c2ccc3c(c2)OCO3)cccc1-c1nc2ccccc2o1 returned OX1R antag-1 51.9*, OX1R antag-2 -4.7, GPR7 antag 9.3, MPTP inh -0.5 and CHO parental Ca -25.4.
Screening COc1ccc(Br)cc1C1=CC(=O)C[C@H](c2ccc(F)cc2)C1 returned MPTP inh -1.0.
Screening CCCCCOC(=O)Nc1nnc(CCCCC)s1 returned OX1R antag-1 6.6, OX1R antag-2 -35.0, GPR7 antag 18.9*, MPTP inh -1.0 and CHO parental Ca -20.9.
Screening Cc1cc(N)n(Cc2ccc(Cl)cc2)n1 returned OX1R antag-1 39.2*, OX1R antag-2 -5.2, GPR7 antag 0.8, MPTP inh -1.4 and CHO parental Ca -31.9.
O=C(Nc1nc2c(s1)CCCC2=O)c1cnccn1 was read as OX1R antag-1 49.1*, OX1R antag-2 -11.0, GPR7 antag -13.3, MPTP inh -2.1 and CHO parental Ca 1.8.
Screening O=C1c2cccnc2-c2ncccc21 returned OX1R antag-1 53.6*, OX1R antag-2 -9.4, GPR7 antag -11.6, MPTP inh -1.2 and CHO parental Ca -1.9.
For COc1ccc(OC)c(S(=O)(=O)Nc2c(NC3CCCCC3)c3ccccc3oc2=O)c1 the results were OX1R antag-1 37.1, OX1R antag-2 -26.0, GPR7 antag -14.3, MPTP inh 0.7 and CHO parental Ca -34.5.
Screening CCOc1c(C(N)=O)cc([N+](=O)[O-])cc1[N+](=O)[O-] returned OX1R antag-1 34.0, OX1R antag-2 0.1, GPR7 antag -4.2, MPTP inh -0.5 and CHO parental Ca -5.0.
For Cc1cc(=O)oc2cc(NC(=O)c3c(Cl)cnn3C)ccc12 the results were OX1R antag-1 61.3*, OX1R antag-2 -12.7, GPR7 antag -2.7, MPTP inh 1.2 and CHO parental Ca -6.1.
CCOn1c(=O)c(-c2cc(OC)ccc2OC)[n+]([O-])c2ccccc21 was read as OX1R antag-1 24.7, OX1R antag-2 -13.2, GPR7 antag -12.3, MPTP inh -0.8 and CHO parental Ca -13.4.
`CCOC(=O)c1nn(-c2ccc(Cl)cc2C)ccc1=O` gave OX1R antag-1 27.7, OX1R antag-2 -3.5, GPR7 antag -6.9, MPTP inh -0.4 and CHO parental Ca -4.6.
`CN(C)c1cc(-c2ccc([N+](=O)[O-])cc2)oc(=O)c1Cl` gave OX1R antag-1 49.3*, OX1R antag-2 -21.3, GPR7 antag -17.3, MPTP inh 2.2 and CHO parental Ca -11.9.
Screening Cc1ccc(N=Nc2c(N)[nH]n3c(=O)cc(-c4ccccc4)nc23)cc1 returned OX1R antag-1 5.4, OX1R antag-2 -3.4, GPR7 antag -10.0, MPTP inh 5.5 and CHO parental Ca 1.4.
For COc1ccc(-c2nc(N3CCCCCC3)sc2C(=O)c2ccccc2)cc1 the results were OX1R antag-1 38.7, OX1R antag-2 55.9*, GPR7 antag -6.0, MPTP inh 1.8 and CHO parental Ca 36.1*.
Screening CC(NC(=O)COC(=O)c1cc([N+](=O)[O-])ccc1N1CCOCC1)c1ccccc1 (stereo not given) returned OX1R antag-1 50.8*, OX1R antag-2 -30.8, GPR7 antag -13.0, MPTP inh -1.5 and CHO parental Ca -22.9.
Screening O=C(COC(=O)c1ccccc1NC(=O)c1ccco1)Nc1ccc2c(c1)OCO2 returned OX1R antag-1 71.9*, OX1R antag-2 16.7, GPR7 antag 4.4, MPTP inh -2.2 and CHO parental Ca -4.1.
For NS(=O)(=O)c1ccc(NC(=O)COC(=O)CCNC(=O)NC23CC4CC(CC(C4)C2)C3)cc1 the results were OX1R antag-1 4.9, OX1R antag-2 -6.4, GPR7 antag 17.0*, MPTP inh 0.4 and CHO parental Ca 3.9.
Screening CCN(CC)S(=O)(=O)c1cccc(NC(=O)c2ccc(Sc3nncn3C)c([N+](=O)[O-])c2)c1 returned OX1R antag-1 -4.0, OX1R antag-2 -25.1, GPR7 antag -3.7, MPTP inh 2.6 and CHO parental Ca -2.9.
COc1ccc(NC(=O)CSCC(=O)Nc2ccccc2N2CCCC2)cc1 was read as OX1R antag-1 18.9, OX1R antag-2 -25.9, MPTP inh -1.8 and CHO parental Ca -12.1.
Screening O=C(NCC1CCCO1)c1ccc(COCC(F)(F)C(F)F)cc1 (stereo not given) returned OX1R antag-1 9.7, OX1R antag-2 -5.7, GPR7 antag 16.5*, MPTP inh -1.4 and CHO parental Ca -0.7.
`Cc1ccc(Nc2ccc([N+](=O)[O-])nc2[N+](=O)[O-])cc1` gave OX1R antag-1 62.1*, OX1R antag-2 2.3, GPR7 antag 3.5, MPTP inh 0.5 and CHO parental Ca -7.7.
Screening O=C(NC1CCN(S(=O)(=O)c2ccc(F)cc2)CC1)c1cccnc1 returned OX1R antag-1 11.6, OX1R antag-2 -19.3, GPR7 antag 5.3, MPTP inh -0.4 and CHO parental Ca -3.0.
For Cc1cccc(N/N=C(\C#N)S(=O)(=O)C(C)(C)C)c1 the results were OX1R antag-1 13.0, OX1R antag-2 -14.2, GPR7 antag -3.5, MPTP inh 0.9 and CHO parental Ca -7.0.
For CC1C(=O)C(C)C(c2ccccc2F)NC1c1ccccc1F (stereo not given) the results were OX1R antag-1 -1.6, OX1R antag-2 -22.8, GPR7 antag 6.6, MPTP inh -0.6 and CHO parental Ca -11.5.
Screening N#C/C(=C(/O)CSc1ccccc1C(=O)O)c1nc2ccccc2s1 returned OX1R antag-1 6.5, OX1R antag-2 -12.2, GPR7 antag -9.9, MPTP inh -0.5 and CHO parental Ca -1.7.
For COc1ccc(NC(=O)c2ccc3c(=O)n(-c4ccc(OC)cc4OC)c(=S)[nH]c3c2)c(OC)c1 the results were OX1R antag-1 8.7, OX1R antag-2 -0.8, GPR7 antag 3.7, MPTP inh 1.6 and CHO parental Ca 4.6.
Screening COc1ccc(NC(=O)Nc2ccon2)cc1OC returned OX1R antag-1 5.6, OX1R antag-2 2.8, GPR7 antag -10.1, MPTP inh -0.4 and CHO parental Ca -5.0.
Screening N=c1oc2c3c4c(cc2cc1C(=O)Nc1ccccc1)CCCN4CCC3 returned OX1R antag-1 95.0*, OX1R antag-2 94.2*, GPR7 antag -3.5, MPTP inh 2.4 and CHO parental Ca 62.4*.
For CCOC(=O)CCCNc1ccc([N+](=O)[O-])cc1[N+](=O)[O-] the results were OX1R antag-1 70.8*, OX1R antag-2 -6.4, GPR7 antag -1.7, MPTP inh 0.3 and CHO parental Ca 5.0.
CCOC(=O)c1c(C)[nH]c(C(=O)C(C)OC(=O)c2cccc(OCc3c(C)noc3C)c2)c1C (stereo not given) was read as OX1R antag-1 31.2, OX1R antag-2 0.2, GPR7 antag -12.2, MPTP inh 1.0 and CHO parental Ca 49.2*.
